Records with an inconclusive call do not appear. Calls of active or inactive are those of the source.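 Rule for the calls, unless noted: active = viability at or below 27.92% in each of two runs, the all-compound median minus 4 SD; inconclusive = no clear call, values can overlap the other calls; inactive = the rest.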
Experiments:
[1] = OD615 S. cerevisiae growth inhibition, permissive medium, pilot counter-assay, permissive growth control for S. cerevisiae lifespan shortening project (AID 705;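 active = growth inhibition above 25% in both replicates, a cutoff set 3 SD above the mean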); settings: OD615, 24 h, at 10 µM, stronger effect = higher value
Outline: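 System: engineered DeaD yeast; Medium: permissive raffinose/galactose medium; Compound dosing: 10 µM single dose, 0.25% DMSO; Incubation: 4 h cell pre-growth, 24 h exposure at 30 °C; Technique: OD at 615 nm; Evaluation: growth inhibition from lowered OD615 after 24 h.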

[2] = Restrictive medium S. cerevisiae growth inhibition, OD615, pilot screen of yeast lifespan reduction project, restrictive growth control (AID 706;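 active = growth inhibition above a set limit, 3 SD over mean compound inhibition, in both replicates, cut at about 43% in these data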;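 note: modified DeaD lifespan yeast strain shifted to restrictive glucose medium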); settings: OD615, 48 h, at 10 µM, stronger effect = higher value
Outline: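 Material: modified S. cerevisiae; buffer or medium: CSMM-D glucose medium; doses: one concentration, 10 µM final, 0.25% DMSO; incubation: 48 h compound exposure at 30 °C; detection: optical density at 615 nm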

[3] = viability gain of MRP-1-high H69AR cells under doxorubicin, pilot screen, MRP-1 activator project, CellTiter-Glo, duplicate (AID 807;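 active = viability increase at or above a cutoff of the median across tested compounds plus 3 SD, cut at about 8.5% in these data, passing the limit was not always enough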;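 note: compound pretreatment 18-22 h then 72 h combined with doxorubicin; 0% = doxorubicin alone and 100% = vehicle without doxorubicin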); settings: H69AR viability with doxorubicin, CellTiter-Glo luminescence; at 10 µM; stronger effect = higher value
[4] = growth suppression of beta-catenin knockout HCT116, pilot screen, human colon tumor cells (AID 823;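 active = cell viability at or below a set limit in both duplicate runs, the limit being the all-compound median minus 4 SD, cut at about 23% in these data, passing the limit was not always enough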;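 note: 0% = wells killed by 20 µM Hyamine and 100% = untreated DMSO cell wells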); settings: CellTiter-Glo, 60 h, at 10 µM, stronger effect = lower value
[5] = growth suppression of PTEN-deleted HCT116, pilot screen, cell-based, HCT116 clonal line, CellTiter-Glo (AID 824); settings: 60 h, at 10 µM, stronger effect = lower value;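 note: 0% = 20 µM Hyamine control and 100% = vehicle cell control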
[6] = inhibitors of the yeast RAM network, pilot screen, dse1pr::URA3 reporter, 5-FOA selection (AID 869;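 active = inhibition over a set limit, the all-compound mean plus 3 SD, in both replicate runs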;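 note: 0% = DMSO wells with no growth and 100% = 10 µM 1-NA-PP1 with full growth; RAM network block rescues cells from 5-FOA so hits raise OD615 growth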); settings: S. cerevisiae dse1pr::URA3 5-FOA growth, OD615, 2 d; at 10 µM; stronger effect = higher value; strain carries analog-sensitive mutant Cbk1 kinase
[7] = RAM signaling pathway blockade in yeast – S. cerevisiae, Pdr1DBD-CYC8 efflux-inhibited sensitized strain, primary screen (AID 1298;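 active = RAM network inhibition above 8.4% in each of two replicates, 3 SD over the compound average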;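 note: 0% = DMSO untreated cells without growth and 100% = 10 µM 1-NA-PP1 full growth; higher means more yeast growth rescued from 5-FOA killing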); settings: S. cerevisiae cbk1-as DSE1-URA3 strain, 5-FOA growth OD615, 2 d; at 50 µM; stronger effect = higher value

COc1ccc(NC(=O)Nc2nnc(N3CCCCC3C)s2)cc1OC (stereo unspecified)
inactive: growth inhibition [1] -5.21% | growth inhibition [2] -10.4% | viability increase [3] -1.91% | viability [4] 99.2% | viability [5] 97.4% | inhibition [6] 2.48% | RAM network inhibition [7] 3.85%

CC(=O)NCc1nc2ccccc2n1Cc1ccccc1C
inactive: growth inhibition [1] 2.5% | growth inhibition [2] -3.57% | viability increase [3] -2.27% | viability [4] 101% | viability [5] 95.7% | inhibition [6] 1.05% | RAM network inhibition [7] 2.57%

CC(=O)Nc1ccc(S(=O)(=O)N2CCN(c3cccc(C)c3C)CC2)cc1
inactive: growth inhibition [1] -2.38% | growth inhibition [2] -3.89% | viability increase [3] -6.76% | viability [4] 35.8% | viability [5] 34.5% | inhibition [6] 0.185% | RAM network inhibition [7] 0.9%

CC1(C)Cc2ccccc2-c2nc(NCCCO)n(-c3ccccc3)c(=O)c21
inactive: growth inhibition [1] -18.3% | growth inhibition [2] -18.9% | viability increase [3] -0.84% | viability [4] 97.7% | viability [5] 91.3% | inhibition [6] 1.07% | RAM network inhibition [7] 5.29%

CCOC(=O)Cn1c(CN2CCOCC2)nc2c1c(=O)n(C)c(=O)n2C
inactive: growth inhibition [1] -1.92% | growth inhibition [2] -5.31% | viability increase [3] 1.26% | viability [4] 107% | viability [5] 103% | inhibition [6] 1.72% | RAM network inhibition [7] 2.19%

Cc1ccc(-c2nn(C)c(=O)c3ccccc23)cc1CNC(=O)c1ccco1
inactive: growth inhibition [1] -19.5% | growth inhibition [2] -16.5% | viability increase [3] -6.36% | viability [4] 78.3% | viability [5] 72.9% | inhibition [6] 1.3% | RAM network inhibition [7] 6.65%

CC1=CCC2C(=O)N(c3ccc(C)c(Br)c3)C(=O)C2C1 (stereo unspecified)
inactive: growth inhibition [1] 5.96% | growth inhibition [2] -0.835% | viability increase [3] 0.55% | viability [4] 99.5% | viability [5] 95.4% | inhibition [6] 0.08% | RAM network inhibition [7] 0%

Cc1nc2ccccc2c2oc(C(=O)N3CCN(C4CCCCC4)CC3)cc12
inactive: growth inhibition [1] 7.91% | growth inhibition [2] 8.38% | viability increase [3] -3.69% | viability [4] 44.1% | viability [5] 57.5% | inhibition [6] 0.555% | RAM network inhibition [7] 3.92%

O=C(c1ccco1)N1CCN(S(=O)(=O)c2cccc3nsnc23)CC1
inactive: growth inhibition [1] -10.9% | growth inhibition [2] -21.4% | viability increase [3] -0.16% | viability [4] 99% | viability [5] 99.7% | inhibition [6] 0.6% | RAM network inhibition [7] 5.06%

Nc1ccc2nc3n(c(=O)c2c1)CCC3
inactive: growth inhibition [1] -2.62% | growth inhibition [2] 4.83% | viability increase [3] 1.87% | viability [4] 104% | viability [5] 108% | inhibition [6] 1.44% | RAM network inhibition [7] 3.92%

CCC(C(=O)N1CC2(C)CC1CC(C)(C)C2)N1C(=O)c2ccccc2C1=O (stereo unspecified)
inactive: growth inhibition [1] -2.71% | growth inhibition [2] -3.99% | viability increase [3] -3.05% | viability [4] 91.5% | viability [5] 96.8% | inhibition [6] 1.57% | RAM network inhibition [7] 6%

COc1cc(S(=O)(=O)N2CCN(Cc3ccc4c(c3)OCO4)CC2)c(C)cc1C
inactive: growth inhibition [1] -4.19% | growth inhibition [2] -11.6% | viability increase [3] -4.77% | viability [4] 57.5% | viability [5] 71.1% | inhibition [6] 2.5% | RAM network inhibition [7] 5.84%

O=S(=O)(Nc1cccc(-c2nc3cccnc3s2)c1)c1ccc2c(c1)OCCO2
inactive: growth inhibition [1] -0.93% | growth inhibition [2] 13.3% | viability increase [3] 0.73% | viability [4] 97.7% | viability [5] 85.3% | inhibition [6] 3.69% | RAM network inhibition [7] 5.51%

CCN(CC)CCN1C(=O)C2C3c4ccccc4C(c4ccccc43)C2C1=O (stereo unspecified)
inactive: growth inhibition [1] -2.27% | growth inhibition [2] -2.01% | viability increase [3] -2.46% | viability [4] 96.5% | viability [5] 95.4% | inhibition [6] 0.035% | RAM network inhibition [7] 1.71%

Cc1nc2sc(C(c3ccco3)N3CCN(C(c4ccccc4)c4ccccc4)CC3)c(O)n2n1 (stereo unspecified)
inactive: growth inhibition [1] -4.01% | growth inhibition [2] 2.75% | viability increase [3] -4.32% | viability [4] 75.6% | viability [5] 62.6% | inhibition [6] 1.81% | RAM network inhibition [7] 10.8%

COc1ccc(C2CC(c3ccc(F)cc3)Nc3nc(N)nn32)cc1OC (stereo unspecified)
inactive: growth inhibition [1] -0.9% | growth inhibition [2] 4.9% | viability increase [3] -0.13% | viability [4] 102% | viability [5] 92.4% | inhibition [6] 1.21% | RAM network inhibition [7] 7.75%

C=CCn1cc(C(=O)NCCCOC)c(=O)c2cc(S(=O)(=O)N3CCC(C)CC3)ccc21
inactive: growth inhibition [1] -10.6% | growth inhibition [2] -19.6% | viability increase [3] -3.54% | viability [4] 96.7% | viability [5] 87% | inhibition [6] 1.56% | RAM network inhibition [7] -0.52%

COc1ccc(-c2cc(C(F)F)n3ncc(C(=O)N4CCN(C(=O)c5ccco5)CC4)c3n2)cc1
inactive: growth inhibition [1] -2.55% | growth inhibition [2] -0.9% | viability increase [3] -5.07% | viability [4] 74.5% | viability [5] 72.6% | inhibition [6] 0.475% | RAM network inhibition [7] 10.2%

COc1ccc(C)cc1NC(=O)Cn1cnc2sc(C)c(S(=O)(=O)N3CCOCC3)c2c1=O
inactive: growth inhibition [1] 4.46% | growth inhibition [2] 4.67% | viability increase [3] -1.23% | viability [4] 102% | viability [5] 99.3% | inhibition [6] 2.75% | RAM network inhibition [7] 9.74%

CC(C)(C)c1ccc(OCC(=O)N2CCN(C=O)CC2)cc1
inactive: growth inhibition [1] -6.68% | growth inhibition [2] -10.2% | viability increase [3] -2.64% | viability [4] 98.1% | viability [5] 100% | inhibition [6] 1.25% | RAM network inhibition [7] 0.67%

CCN(CC)S(=O)(=O)c1ccc2c3c(cccc13)C(=O)N2
inactive: growth inhibition [1] -12.1% | growth inhibition [2] -11.4% | viability increase [3] -4.61% | viability [4] 97.1% | viability [5] 96.8% | inhibition [6] 2.06% | RAM network inhibition [7] 4.63%

Cc1cc(C)n2c(SCC#N)nnc2n1
inactive: growth inhibition [1] -13.1% | growth inhibition [2] -13% | viability increase [3] 0.04% | viability [4] 103% | viability [5] 92.2% | inhibition [6] 2.84% | RAM network inhibition [7] 3.94%

Nn1c(SC/C=C/c2ccccc2)nnc1-c1ccccn1
inactive: growth inhibition [1] -5.81% | growth inhibition [2] -10% | viability increase [3] -0.88% | viability [4] 103% | viability [5] 95.1% | inhibition [6] -0.5% | RAM network inhibition [7] -2.02%

CN(Cc1ccccc1)c1nnc(N)s1
inactive: growth inhibition [1] 0.13% | growth inhibition [2] -3.49% | viability increase [3] -2% | viability [4] 105% | viability [5] 102% | inhibition [6] 0.935% | RAM network inhibition [7] 2.5%

CCOC(=O)c1cn[nH]c1N
inactive: growth inhibition [1] -3.76% | growth inhibition [2] 10.1% | viability increase [3] 0% | viability [4] 101% | viability [5] 102% | inhibition [6] -0.235% | RAM network inhibition [7] 0.61%

CN(C)c1oc(-c2ccccc2Cl)nc1S(=O)(=O)c1ccccc1
active: RAM network inhibition [7] 17%
inactive: growth inhibition [1] -17.1% | growth inhibition [2] 0.09% | viability increase [3] -0.11% | viability [4] 95.5% | viability [5] 93.2% | inhibition [6] 1.2%

CC1CCCCC1NC(=O)C1CCN(C(=O)c2sccc2-n2cccc2)CC1 (stereo unspecified)
inactive: growth inhibition [1] -4.95% | growth inhibition [2] -6.6% | viability increase [3] -1.22% | viability [4] 105% | viability [5] 94.8% | inhibition [6] 2.28% | RAM network inhibition [7] 4.86%

CN(Cc1ccccc1)C(=O)COC(=O)c1ccc2c(c1)OCO2
inactive: growth inhibition [1] -6.52% | growth inhibition [2] -18.6% | viability increase [3] 0.42% | viability [4] 101% | viability [5] 104% | inhibition [6] 0.11% | RAM network inhibition [7] 0.88%

Cc1cc(NS(=O)(=O)c2ccc(NC(=O)c3cnc4scc(C)n4c3=O)cc2)nc(C)n1
inactive: growth inhibition [1] -8.46% | growth inhibition [2] -14.3% | viability increase [3] -2.16% | viability [4] 102% | viability [5] 98.5% | inhibition [6] 1.31% | RAM network inhibition [7] 4.17%

COc1cc(OC)cc(-c2cc3nc(C)c(CCC(=O)O)c(C)n3n2)c1
inactive: growth inhibition [1] 0.5% | growth inhibition [2] -1.06% | viability increase [3] -2.31% | viability [4] 96.6% | viability [5] 96.6% | inhibition [6] 0.805% | RAM network inhibition [7] 1.56%

COC(=O)C1C(=O)C=C(N2CCOCC2)CC1(C)C (stereo unspecified)
inactive: growth inhibition [1] -10.6% | growth inhibition [2] -10.2% | viability increase [3] -0.72% | viability [4] 96.4% | viability [5] 105% | inhibition [6] 0.685% | RAM network inhibition [7] 1.92%

COc1cc(C)c(C)cc1S(=O)(=O)N1CCN(Cc2ccccc2)CC1
inactive: growth inhibition [1] 9.11% | growth inhibition [2] -12.5% | viability increase [3] -3.89% | viability [4] 96.3% | viability [5] 93.5% | inhibition [6] 0.025% | RAM network inhibition [7] 5%

COc1ccc(OC)c(NC(=O)C2CCCN(S(=O)(=O)c3cccc4cccnc34)C2)c1 (stereo unspecified)
inactive: growth inhibition [1] -12.7% | growth inhibition [2] -10.7% | viability increase [3] -3.24% | viability [4] 87.3% | viability [5] 80.1% | inhibition [6] 1.78% | RAM network inhibition [7] 6.71%

From PubChem BioAssay
